Our source for the inhibition values is ChEMBL document CHEMBL3860049, “Virtual Screening and X-ray Crystallography Identify Non-Substrate Analog Inhibitors of Flavin-Dependent Thymidylate Synthase” (J Med Chem, 2016).

In this experiment the test system is Mycobacterium tuberculosis. Description: Inhibition of Mycobacterium tuberculosis ThyX at 100 uM preincubated with enzyme followed by [5-3H]dUMP substrate addition measured after 30 mins in presence of 5,10-methylenetetrahydrofolate,NADPH and FAD by liquid scintillation counting. The method, boiled down: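 Recombinant Mtb ThyX (purified per an earlier protocol) tested at 100 µM per compound. Tritium release assay: formation of tritiated water from loss of 3H at the 5-carbon of the dUMP pyrimidine ring, with dUMP as competing substrate. Read-out is percent inhibition. 5-FdUMP served as reference compound.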
Turning to `O=c1[nH][nH]c(=O)c2nccnc12`, the inhibition (in general, the share of the control response that was lost under treatment) was 5.3%. For the compound `CSc1n[nH]c(=O)c2[nH]cnc12`, the inhibition came out at 10%.

For `CCCC(=O)C1C(=O)NC(=O)NC1=O`, the inhibition was 11%.

On to `CC[C@H](Sc1n[nH]c(=O)[nH]c1=O)C(=O)O`, for which the inhibition was found to be 5.7%. As to `O=c1[nH]nc(Cl)c2nc[nH]c12`, the inhibition was 29%. For `O=c1[nH]nc(-c2ccccc2)c2nc[nH]c12`, the inhibition was determined as 15%. Consider `O=c1[nH]c(=O)n([C@H]2C[C@H](O)[C@@H](COP(=O)(O)O)O2)cc1F`, for which the inhibition worked out at 97.3%. Under `O=c1[nH][nH]c(=O)c2[nH]cnc12` stands 7.1%; under `C[C@@H](Sc1n[nH]c(=O)[nH]c1=O)C(=O)O`, 6.1%. To `Cc1nnc(Cl)c2ncn(C)c12` belongs 14%.

For `O=c1[nH][nH]c(=O)c2nc3ccccc3nc12`, the inhibition is 10%. Under `COc1ccc2[nH]c3c(O)nncc3c2c1` stands 7%.
